Test results: ChEMBL document CHEMBL1148287, “Design of potent, selective, and orally bioavailable inhibitors of cysteine protease cathepsin k” (J Med Chem, 2004)
One block for each compound: values may come before it.

Experiments:
[1] = biological target: T1, Cathepsin K (Homo sapiens, UniProt P43235); test: Concentration required to inhibit 50% of cysteine protease cathepsin K of human
T1 sequence (P43235 whole entry): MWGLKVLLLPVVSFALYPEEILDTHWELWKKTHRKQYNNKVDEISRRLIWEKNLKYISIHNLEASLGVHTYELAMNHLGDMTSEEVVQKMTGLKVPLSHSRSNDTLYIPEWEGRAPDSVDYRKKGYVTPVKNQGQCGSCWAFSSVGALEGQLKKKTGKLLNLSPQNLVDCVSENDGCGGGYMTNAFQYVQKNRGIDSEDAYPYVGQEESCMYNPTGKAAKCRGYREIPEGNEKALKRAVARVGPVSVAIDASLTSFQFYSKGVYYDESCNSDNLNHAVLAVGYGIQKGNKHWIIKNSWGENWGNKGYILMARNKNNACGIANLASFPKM
Method in brief: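 Reactions were started by adding inhibitor plus substrate to enzyme. AMC fluorescence (ex 360/em 440) progress curves were followed over 2.3 h at varied inhibitor concentrations. IC50 was fitted as rate = Vmax/(1+[I]/IC50).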

[2] = biological target: T2, Cathepsin K (Rattus norvegicus, UniProt O35186); test: Inhibition of cysteine protease cathepsin K of rat
T2 sequence (O35186 whole entry): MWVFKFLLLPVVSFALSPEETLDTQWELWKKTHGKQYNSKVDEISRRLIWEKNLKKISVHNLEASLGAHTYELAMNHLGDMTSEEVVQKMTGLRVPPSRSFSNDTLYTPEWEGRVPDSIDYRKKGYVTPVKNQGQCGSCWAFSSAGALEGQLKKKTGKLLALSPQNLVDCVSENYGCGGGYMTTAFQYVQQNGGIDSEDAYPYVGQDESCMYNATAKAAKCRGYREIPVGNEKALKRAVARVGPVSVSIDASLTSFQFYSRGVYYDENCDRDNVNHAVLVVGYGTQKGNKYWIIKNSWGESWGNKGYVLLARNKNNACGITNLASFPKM

[3] = Maximum time required to achieve Cmax was determined in rat; format: ADME, organism-based; settings: in vivo
Method in brief: (§1)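 Rats were dosed iv into the femoral vein at 5 mg/kg or orally at 10 mg/kg, from a solution in 15% solutol/citrate buffer/0.1% ascorbic acid, pH 3.5. Blood was drawn from a jugular cannula before dosing and at 0.03–24 h, then clotted to serum. Samples were acetonitrile-precipitated with internal standard and analysed by LC-MS/MS (MRM). Parameters came from noncompartmental analysis.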

[4] = Peak plasma concentration in rat; format: ADME, organism-based; method in brief: as §1
[5] = Bioavailability in rat; format: ADME, organism-based; settings: in vivo; method in brief: as §1
[6] = Compound was tested for its cell permeability in the Madin-Darby canine kidney cell monolayer transport assay; format: ADME, Canis lupus familiaris; settings: dog, MDCK; read-out: Activity
[7] = Area Under plasma concentration time curve in rat upon peroral administration; format: ADME, organism-based; settings: po; method in brief: as §1
[8] = Half-life in rat; format: ADME, organism-based; settings: in vivo; method in brief: as §1
[9] = Percent instability was measured by Rat S9 liver […] metabolism assay, in vitro; format: ADME, Liver S9 fraction; settings: read-out: Activity
Method in brief: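 Rat S9 liver metabolism, read as % metabolized after 1 h incubation at 37 °C, run in duplicate.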

[10] = Selectivity ratio between IC50 against Cathepsin S and IC50 against Cathepsin K
Method in brief: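 Recombinant human cathepsin S was run with Cbz-Val-Val-Arg-AMC at 10 μM final (Km >100 μM); human cathepsin K used Cbz-Phe-Arg-AMC at 10 μM. Both were in pH 5.5 sodium acetate with 10 mM DTT, 120 mM NaCl and 10% DMSO at 30 °C, with AMC fluorescence progress curves over 2.3 h. The ratio was taken from the fitted IC50s.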

[11] = biological target: Cathepsin (H and K) (Homo sapiens) (UniProt P09668+P43235); test: Selectivity for Cathepsins H and K, ratio of IC50; format: protein assay
Sequence of Cathepsin (H and K) (Homo sapiens) (P09668 whole entry, looked up, one chain of several): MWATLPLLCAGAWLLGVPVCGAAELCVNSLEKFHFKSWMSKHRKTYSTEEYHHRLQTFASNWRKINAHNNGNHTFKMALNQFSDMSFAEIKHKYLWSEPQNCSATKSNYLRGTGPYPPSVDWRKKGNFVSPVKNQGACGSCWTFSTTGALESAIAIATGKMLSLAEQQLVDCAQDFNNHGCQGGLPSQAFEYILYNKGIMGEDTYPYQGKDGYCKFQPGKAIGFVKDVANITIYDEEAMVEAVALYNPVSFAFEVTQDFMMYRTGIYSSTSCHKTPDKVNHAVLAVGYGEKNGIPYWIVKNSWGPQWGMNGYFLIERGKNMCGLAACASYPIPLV
Method in brief: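 Human liver cathepsin H was run with L-Arg-β-naphthalamide at 50 μM final (Km 195 μM), read at ex 340/em 420. Human cathepsin K used Cbz-Phe-Arg-AMC at 10 μM, read at ex 360/em 440. Both were at pH 5.5 with DTT/NaCl and 10% DMSO at 30 °C, with 2.3 h progress curves. IC50s were fitted from rate vs [I] and ratioed.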

[12] = Selectivity as ratio between IC50 against Cathepsin B and IC50 against Cathepsin K
Method in brief: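 Human liver cathepsin B and recombinant human cathepsin K were each run with Cbz-Phe-Arg-AMC at 10 μM final (Km 400 and 70 μM). Both used pH 5.5 acetate/DTT/NaCl buffer, 10% DMSO, 30 °C and a 2.3 h fluorescence progress-curve read (ex 360/em 440). IC50s were fitted from rate vs [I], and the ratio of the two IC50s was taken.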

[13] = Selectivity as ratio between IC50 against Cathepsin L and IC50 against Cathepsin K
Method in brief: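 Both assays used pH 5.5 acetate/DTT/NaCl, 10% DMSO, 30 °C and AMC fluorescence progress curves over 2.3 h. IC50s were fitted from rate vs [I] and taken as a ratio.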

[14] = species: Homo sapiens; test: Selectivity as ratio between IC50 against Cathepsin V and IC50 against Cathepsin K
Method in brief: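 Conditions were pH 5.5 acetate buffer with 10 mM DTT, 120 mM NaCl and 10% DMSO at 30 °C, with fluorescence progress curves over 2.3 h. The IC50 fits gave the ratio.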

[15] = species: Rattus norvegicus; test: Volume of distribution in steady state was determined in rat; format: ADME, organism-based; settings: in vivo; method in brief: as §1

IC50 [1]: 360 nM
Structure (SMILES): CC(C)C(OC(=O)N[C@@H](C)C(=O)C(=O)NCc1cccs1)C(C)C

IC50 [2]: 1600 nM
IC50 [1]: 62 nM
Structure (SMILES): CCCC[C@H](NC(=O)OC(C(C)C)C(C)C)C(=O)C(=O)Nc1ccnn1CCC(C)(C)C

IC50 [2]: 1000 nM
IC50 [1]: 17 nM
Structure (SMILES): CCCC[C@H](NC(=O)OC(C(C)C)C(C)C)C(=O)C(=O)Nc1ccnn1C(C)C

Tmax [3]: 0.167 h
Cmax [4]: 170 ng/mL
bioavailability [5]: 18%
Papp [6]: 23 ×10⁻⁶ cm/s
AUC [7]: 750 ng·h/mL
half-life [8]: 2.17 h
IC50 [1]: 40 nM
metabolised [9]: 98%
Structure (SMILES): CCCC[C@H](NC(=O)OC(C(C)C)C(C)C)C(=O)C(=O)Nc1nccs1

Ratio [10]: 5.4
Ratio [11]: > 500
Ratio [12]: > 500
IC50 [2]: 470 nM
Ratio [13]: 44
IC50 [1]: 25 nM
Ratio [14]: 19
Structure (SMILES): CCCC[C@H](NC(=O)OC(C(C)C)C(C)C)C(=O)C(=O)Nc1ccnn1-c1ccncc1

IC50 [1]: 95 nM
Structure (SMILES): CCCC[C@H](NC(=O)OC(C(C)C)C(C)C)C(=O)C(=O)Nc1cccnc1

IC50 [1]: 52 nM
Structure (SMILES): CCCC[C@H](NC(=O)OC(C(C)C)C(C)C)C(=O)C(=O)Nc1cnccn1

Tmax [3]: 0.25 h
Cmax [4]: 1400 ng/mL
bioavailability [5]: 58%
Papp [6]: 21 ×10⁻⁶ cm/s
AUC [7]: 2700 ng·h/mL
half-life [8]: 2.17 h
IC50 [1]: 32 nM
metabolised [9]: 63%
Structure (SMILES): CCCC[C@H](NC(=O)OC(C(C)C)C(C)C)C(=O)C(=O)Nc1ccccn1

Ratio [10]: 3.6
IC50 [1]: 0.91 nM
Structure (SMILES): CCCC[C@H](NC(=O)OC(C(C)C)C(C)C)C(=O)C(=O)Nc1[nH]ncc1C#N

Ratio [10]: 41
Ratio [11]: > 470
Ratio [12]: > 470
IC50 [2]: 1700 nM
Ratio [13]: 220
IC50 [1]: 27 nM
Ratio [14]: 63
Structure (SMILES): CCCC[C@H](NC(=O)OC(C(C)C)C(C)C)C(=O)C(=O)Nc1ccnn1CC1CC1

IC50 [1]: 87 nM
Structure (SMILES): CCC(C)[C@H](NC(=O)OC(C(C)C)C(C)C)C(=O)C(=O)NCc1cccs1 (stereo partly drawn)

Ratio [10]: 4.6
Structure (SMILES): CCCC[C@H](NC(=O)OC(C(C)C)C(C)C)C(=O)C(=O)Nc1cc(C)[nH]n1

Ratio [10]: 59
Ratio [11]: > 320
Ratio [12]: > 320
IC50 [2]: 2700 nM
Ratio [13]: 260
IC50 [1]: 39 nM
Ratio [14]: 120
Structure (SMILES): CCCC[C@H](NC(=O)OC(C(C)C)C(C)C)C(=O)C(=O)Nc1ccnn1CC(C)C

IC50 [2]: 1100 nM
IC50 [1]: 20 nM
Structure (SMILES): CCCC[C@H](NC(=O)OC(C(C)C)C(C)C)C(=O)C(=O)Nc1ccnn1C1CCCC1

IC50 [2]: 1200 nM
IC50 [1]: 22 nM
Structure (SMILES): CCCC[C@H](NC(=O)OC(C(C)C)C(C)C)C(=O)C(=O)Nc1ccnn1C1CCCCC1

Tmax [3]: 0.25 h
Cmax [4]: 370 ng/mL
Ratio [10]: 3
Ratio [11]: 30
bioavailability [5]: 41%
Papp [6]: 48 ×10⁻⁶ cm/s
AUC [7]: 1100 ng·h/mL
half-life [8]: 11.7 h
Ratio [12]: 670
IC50 [2]: 13 nM
Ratio [13]: 40
IC50 [1]: 0.77 nM
Ratio [14]: 21
Vss [15]: 15 L/kg
metabolised [9]: 77%
Structure (SMILES): CCCC[C@H](NC(=O)OC(C(C)C)C(C)C)C(=O)C(=O)Nc1cc[nH]n1

Tmax [3]: 0.633 h
Cmax [4]: 690 ng/mL
bioavailability [5]: 15%
AUC [7]: 920 ng·h/mL
half-life [8]: 2.83 h
IC50 [1]: 83 nM
metabolised [9]: 96%
Structure (SMILES): CCCC[C@H](NC(=O)OC(C(C)C)C(C)C)C(=O)C(=O)Nc1nncs1

IC50 [1]: 27 nM
Structure (SMILES): CC(C)C(OC(=O)N[C@@H](Cc1ccccc1)C(=O)C(=O)NCc1cccs1)C(C)C

IC50 [1]: 47 nM
Structure (SMILES): CC(C)C(OC(=O)N[C@H](C(=O)C(=O)NCc1cccs1)C(C)C)C(C)C

IC50 [1]: 250 nM
Structure (SMILES): CCCC[C@H](NC(=O)OC(C(C)C)C(C)C)C(=O)C(=O)Nc1ccc2ccccc2n1

IC50 [1]: 4.8 nM
Structure (SMILES): CCCC[C@H](NC(=O)OC(C(C)C)C(C)C)C(=O)C(=O)Nc1cc2ccccc2cn1
